Test results taken from PubChem BioAssay AID651576 (The Scripps Research Institute Molecular Screening Center, 2012).
Values joined by “and” are separate entries in the source; they are usually repeats but may differ in a detail not shown here. Equal values may be shown once. Active and inactive are the calls of the source.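 The calls were made as follows: active = inhibition of at least 50%, averaged over three replicate wells; inactive = inhibition below 50%.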

tested on: HCV core protein (core106) dimerization, Hepatitis C virus; assay: disruption of HCV core self-association – biochemical, AlphaScreen luminescence, single dose 15 µM, powder samples, late-stage follow-up (AID 651576); settings: AlphaScreen GST/Flag-core106 dimerization, at 15 µM, stronger effect = higher value
Outline: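 Assay system: HCV core106 dimerization between GST-tagged and Flag-tagged core106 proteins. Dosing: single nominal test compound dose of 15 µM. Incubation: 1 h protein preincubation at room temperature, then 1 h per bead addition. Detection: AlphaScreen luminescence. Evaluation: percent inhibition of AlphaScreen signal versus uninhibited protein-only wells.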

| Compound | inhibition |
| --- | --- |
| Cc1ccc(Cc2c(C)nc3nc(SCC(=O)NCCN4CCN(Cc5ccc(F)cc5)CC4)nn3c2C)cc1 | 66% |
| Cc1ccc(Cc2c(CCc3ccccc3)nc3nc(SCC(=O)NCCN4CCOCC4)nn3c2C)cc1 | 44% (inactive) |
| Cc1ccc(Cc2c(C)nc3nc(SCC(=O)NCCN4CCCN(S(=O)(=O)c5ccc(C)cc5)CC4)nn3c2C)cc1 | 79% |
| Cc1ccc(Cc2c(C)nc3nc(SCC(=O)NCCN4CCN(Cc5ccccc5)CC4)nn3c2C)cc1 | 66% |
| Cc1ccc(Cc2c(C)nc3nc(SCC(=O)NCCCCCNC(=O)CSc4nc5nc(C)c(Cc6ccc(C)cc6)c(C)n5n4)nn3c2C)cc1 | 78% |
| Cc1cccc(Cc2c(C)nc3nc(SCC(=O)N4CCCCCC4)nn3c2C)c1 | 71% |
| Cc1ccc(Cc2c(C)nc3nc(SCC(=O)NCCCCNC(=O)CSc4nc5nc(C)c(Cc6ccc(C)cc6)c(C)n5n4)nn3c2C)cc1 | 88% |
| CCN(CC)C(=O)CSc1nc2nc(C)c(Cc3ccc(C)cc3)c(C)n2n1 | 11% (inactive) |
| Cc1ccc(Cc2c(C)nc3nc(SCC(=O)NCCN4CCN(S(=O)(=O)c5ccc(C)cc5)CC4)nn3c2C)cc1 | < 50% (inactive) |
| Cc1nc2nc(SCC(=O)NCCCNC(=O)CSc3nc4nc(C)c(Cc5ccncc5)c(C)n4n3)nn2c(C)c1Cc1ccncc1 | < 50% (inactive) |
| CCCNC(=O)CSc1nc2nc(C)c(Cc3cccc(C)c3)c(C)n2n1 | 33% (inactive) |
| Cc1ccc(Cc2c(C)nc3nc(SCC(=O)N4CCN(CCc5ccccc5)CC4)nn3c2C)cc1 | 41% (inactive) |
| Cc1ccc(Cc2c(CCc3ccccc3)nc3nc(SC(Cc4ccccc4)C(=O)NCCN4CCOCC4)nn3c2C)cc1 (configuration not stated) | 85% |
| Cc1ccc(Cc2c(C)nc3nc(SCC(=O)N[C@H]4CCCN(C(=O)CSc5nc6nc(C)c(Cc7ccc(C)cc7)c(C)n6n5)C4)nn3c2C)cc1 | 85% |
| Cc1ccc(Cc2c(C)nc3nc(SCC(=O)N4C[C@@H]5C[C@H]4CN5C(=O)CSc4nc5nc(C)c(Cc6ccc(C)cc6)c(C)n5n4)nn3c2C)cc1 | 67% |
| Cc1nc2nc(SCC(=O)N(C)CCN3CCOCC3)nn2c(C)c1Cc1ccc(Br)cc1 | 12% (inactive) |
| Cc1ccc(Cc2c(C)nc3nc(SCC(=O)N4CCN(Cc5ccc(Cl)cc5)CC4)nn3c2C)cc1 | 44% (inactive) |
| Cc1ccc(Cc2c(C)nc3nc(SCC(=O)N4CCN(C)CC4)nn3c2C)cc1 | 37% (inactive) |
| Cc1ccc(Cc2c(C)nc3nc(SCC(=O)NCCN4CCCN(C(=O)OC(C)(C)C)CC4)nn3c2C)cc1 | < 50% (inactive) |
| Cc1ccc(Cc2c(C)nc3nc(SCC(=O)NC4CCC(NC(=O)CSc5nc6nc(C)c(Cc7ccc(C)cc7)c(C)n6n5)CC4)nn3c2C)cc1 (configuration not stated) | 92% |
| Cc1ccc(Cc2c(C)nc3nc(SCC(=O)NCCN4CCCN(C(=O)c5ccc(F)cc5)CC4)nn3c2C)cc1 | < 50% (inactive) |
| Cc1ccc(Cc2c(C)nc3nc(SCC(=O)NCCN4CCCN(C(=O)c5ccccc5)CC4)nn3c2C)cc1 | < 50% (inactive) |
| Cc1ccc(Cc2c(C)nc3nc(SCC(=O)NCC4CCCCN4C(=O)CSc4nc5nc(C)c(Cc6ccc(C)cc6)c(C)n5n4)nn3c2C)cc1 (configuration not stated) | 93% |

| Compound | inhibition |
| --- | --- |
| Cc1ccc(Cc2c(C)nc3nc(SCC(=O)NCCCCCCNC(=O)CSc4nc5nc(C)c(Cc6ccc(C)cc6)c(C)n5n4)nn3c2C)cc1 | 88% |
| Cc1ccc(Cc2c(C)nc3nc(SCC(=O)NCCN4CCN(S(=O)(=O)c5ccccc5)CC4)nn3c2C)cc1 | 62% |
| Cc1ccc(Cc2c(C)nc3nc(SCC(=O)NCCN4CCN(C(=O)c5ccc(F)cc5)CC4)nn3c2C)cc1 | < 50% (inactive) |
| Cc1ccc(Cc2c(C)nc3nc(SCC(=O)NCCCNC(=O)CSc4nc5nc(C)c(Cc6ccc(C)cc6)c(C)n5n4)nn3c2C)cc1 | 96% |
| Cc1ccc(Cc2c(C)nc3nc(SCC(=O)N4CCN(Cc5ccc(C)cc5)CC4)nn3c2C)cc1 | 14% (inactive) |
| Cc1ccc(Cc2c(C)nc3nc(SCC(=O)NCCN4CCCN(S(=O)(=O)c5ccccc5)CC4)nn3c2C)cc1 | 83% |
| Cc1ccc(Cc2c(C)nc3nc(SCC(=O)N4CCN(Cc5ccc(F)cc5)CC4)nn3c2C)cc1 | 10% (inactive) |
| Cc1ccc(Cc2c(C)nc3nc(SCC(=O)NCCN4CCN(Cc5ccc(Cl)cc5)CC4)nn3c2C)cc1 | 87% |
| Cc1ccc(Cc2c(C)nc3nc(SCC(=O)N4CCN(C(=O)CSc5nc6nc(C)c(Cc7ccc(C)cc7)c(C)n6n5)CC4)nn3c2C)cc1 | 87% |
| Cc1ccc(Cc2c(C)nc3nc(SCC(=O)NC4CCN(C(=O)CSc5nc6nc(C)c(Cc7ccc(C)cc7)c(C)n6n5)CC4)nn3c2C)cc1 | 80% |
| Cc1cccc(Cc2c(C)nc3nc(SCC(=O)NCC(C)NC(=O)CSc4nc5nc(C)c(Cc6cccc(C)c6)c(C)n5n4)nn3c2C)c1 (configuration not stated) | 67% |
| Cc1ccc(Cc2c(C)nc3nc(SCC(=O)N4CCCN(C(=O)CSc5nc6nc(C)c(Cc7ccc(C)cc7)c(C)n6n5)CC4)nn3c2C)cc1 | 90% |
| Cc1ccc(Cc2c(C)nc3nc(SCC(=O)NCc4ccc(CNC(=O)CSc5nc6nc(C)c(Cc7ccc(C)cc7)c(C)n6n5)cc4)nn3c2C)cc1 | 89% |
| Cc1ccc(Cc2c(C)nc3nc(SCC(=O)NCCNC(=O)CSc4nc5nc(C)c(Cc6ccc(C)cc6)c(C)n5n4)nn3c2C)cc1 | 52% |
| Cc1ccc(Cc2c(C)nc3nc(SCC(=O)NCCN4CCN(C(=O)c5ccccc5)CC4)nn3c2C)cc1 | < 50% (inactive) |
| Cc1nc2nc(SCC(=O)NCCC3=CCCCC3)nn2c(C)c1Cc1ccc(Cl)cc1 | 30% (inactive) |
| Cc1ccc(Cc2c(C)nc3nc(SCC(=O)Nc4ccccc4NC(=O)CSc4nc5nc(C)c(Cc6ccc(C)cc6)c(C)n5n4)nn3c2C)cc1 | 80% |
| Cc1ccc(Cc2c(C)nc3nc(SCC(=O)NCC4CCN(C(=O)CSc5nc6nc(C)c(Cc7ccc(C)cc7)c(C)n6n5)CC4)nn3c2C)cc1 | 89% |
| Cc1ccc(Cc2c(C)nc3nc(SCC(=O)NCC[N+]4(Cc5ccc(F)cc5)CCN(Cc5ccc(F)cc5)CC4)nn3c2C)cc1 | < 50% (inactive) |
| Cc1ccc(Cc2c(C)nc3nc(SCC(=O)NC4CCCC(NC(=O)CSc5nc6nc(C)c(Cc7ccc(C)cc7)c(C)n6n5)C4)nn3c2C)cc1 (configuration not stated) | 98% |
| Cc1ccc(Cc2c(C)nc3nc(SCc4ccc(Cl)cc4)nn3c2C)cc1 | 52% |
| Cc1nc2nc(SCC(=O)N3CCN(C(=O)CSc4nc5nc(C)c(Cc6ccc(Br)cc6)c(C)n5n4)CC3)nn2c(C)c1Cc1ccc(Br)cc1 | 25% (inactive) |

Continued, values first:

| inhibition | Compound |
| --- | --- |
| 51% | Cc1ccc(Cc2c(C)nc3nc(SCC(=O)NCCN4CCN(C(=O)OC(C)(C)C)CC4)nn3c2C)cc1 |
| 43% (inactive) | Cc1ccc(Cc2c(C)nc3nc(SCC(=O)NCCC(C)C)nn3c2C)cc1 |
| < 50% (inactive) | C=CCN1CCN(CCNC(=O)CSc2nc3nc(C)c(Cc4ccc(C)cc4)c(C)n3n2)CC1 |
| 38% (inactive) | CCCNC(=O)CSc1nc2nc(C)c(Cc3ccc(C)cc3)c(C)n2n1 |
| < 50% (inactive) | Cc1ccc(Cc2c(C)nc3nc(SCC(=O)NCCN4CCCC4)nn3c2C)cc1 |
| 59% | Cc1ccc(Cc2c(C)nc3nc(SCC(=O)NC4CCCCCCC4)nn3c2C)cc1 |
| 97% and 82% | Cc1ccc(Cc2c(C)nc3nc(SCC(=O)NCCN4CCCCCC4)nn3c2C)cc1 |
| -11% (inactive) | Cc1nc2nc(SCC(=O)NCCN3CCOCC3)nn2c(C)c1Cc1ccncc1 |
| 22% (inactive) | Cc1ccc(Cc2c(C)nc3nc(SCC(=O)NCCC4=CCCCC4)nn3c2C)cc1 |
| < 50% (inactive) | C#CCN1CCN(CCNC(=O)CSc2nc3nc(C)c(Cc4ccc(C)cc4)c(C)n3n2)CC1 |
| 13% (inactive) | Cc1ccc(Cc2c(C)nc3nc(SCC(=O)N4CCOCC4)nn3c2C)cc1 |
| 40% (inactive) | Cc1ccc(Cc2c(C)nc3nc(SCC(=O)NCCc4ccccc4)nn3c2C)cc1 |
| 87% | Cc1ccc(Cc2c(C)nc3nc(SCC(=O)N4CCCC4)nn3c2C)cc1 |
| 51% | Cc1ccc(Cc2c(C)nc3nc(SCC(=O)N(C)C)nn3c2C)cc1 |
| 60% | Cc1ccc(Cc2c(C)nc3nc(SCC(=O)NCCN4CCOCC4)nn3c2C)cc1 |
| < 50% (inactive) | Cc1ccc(Cc2c(C)nc3nc(SCC(=O)NCCN4CCCNCC4)nn3c2C)cc1 |

| inhibition | Compound |
| --- | --- |
| 51% | Cc1ccc(Cc2c(C)nc3nc(SCC(=O)NCCN4CCNCC4)nn3c2C)cc1 |
| < 50% (inactive) | CC(=O)N1CCN(CCNC(=O)CSc2nc3nc(C)c(Cc4ccc(C)cc4)c(C)n3n2)CC1 |
| < 50% (inactive) | CCCN1CCN(CCNC(=O)CSc2nc3nc(C)c(Cc4ccc(C)cc4)c(C)n3n2)CC1 |
| 42% (inactive) | Cc1ccc(Cc2c(C)nc3nc(SCC(=O)N4CCNCC4)nn3c2C)cc1 |
| 53% | Cc1ccc(Cc2c(C)nc3nc(SCC(=O)NCCN4CCCN(S(C)(=O)=O)CC4)nn3c2C)cc1 |
| 56% | Cc1ccc(Cc2c(C)nc3nc(SCC(=O)NCCN4CCCCC4)nn3c2C)cc1 |
| < 50% (inactive) | Cc1ccc(Cc2c(C)nc3nc(SCC(=O)NCCN(C)C)nn3c2C)cc1 |
| 16% (inactive) | Cc1ccc(Cc2c(C)nc3nc(SCC(=O)NCCCN4CCCCCC4)nn3c2C)cc1 |
| < 50% (inactive) | Cc1ccc(Cc2c(C)nc3nc(SCC(=O)NCCN4CCN(S(C)(=O)=O)CC4)nn3c2C)cc1 |
| 46% (inactive) | Cc1ccc(Cc2c(C)nc3nc(SCC(=O)NCC[N+]4(C)CCOCC4)nn3c2C)cc1 |
| 65% | CCN(CC)CCCNC(=O)CSc1nc2nc(C)c(Cc3ccc(C)cc3)c(C)n2n1 |
| < 50% (inactive) | Cc1nc2nc(SCC(=O)NCCN3CCOCC3)nn2c(C)c1Cc1ccc(Br)cc1 |
| < 50% (inactive) | Cc1ccc(Cc2c(C)nc3nc(SCC(=O)NCCC4CCOCC4)nn3c2C)cc1 |
| 63% | Cc1ccc(Cc2c(C)nc3nc(SCC(=O)N4CCSCC4)nn3c2C)cc1 |
| < 50% (inactive) | Cc1ccc(Cc2c(C)nc3nc(SCC(=O)NCCN4CCN(C(=O)C(C)C)CC4)nn3c2C)cc1 |
| 41% (inactive) | Cc1ccc(Cc2c(C)nc3nc(SCC(=O)N4CCCCC4)nn3c2C)cc1 |
